Assay [1] has as its system human beta cells in islet grafts. In words: TUNEL assay of human beta-cell apoptosis in recovered islet grafts. It counts as in vivo. The gist of the method: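 Recovered human islet grafts were taken on days 29, 32 and 21 for the Donor 3, 4 and 5 studies, at the end of twice-daily sc dosing. Sections were co-stained for insulin and TUNEL-labelled following the kit instructions. Cells were visualized by fluorescence microscopy and counted, and results expressed as percent TUNEL-positive beta cells.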

Assay [2] deals with diabetic NSG RIP-DTR mice engrafted with human islets. Put plainly: Glucose tolerance test. The format is in vivo, mouse. The note with it: for GTT vs controls: Donor 3 study. A digest of the protocol:
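Human islet-engrafted diabetic NSG RIP-DTR mice on twice-daily sc vehicle or test compound were fasted 5–6 hours. Glucose (2.0 g/kg body weight) was injected ip, and blood glucose was measured afterwards.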

For assay [3] the test system is unchanged. The format is in vivo, mouse. The conditions noted are these: Donor 5 study; low dose 50 µg/kg sc twice daily.
For assay [4] the test system is unchanged. Put plainly: Body weight of human islet-engrafted mice. It counts as in vivo, mouse. The note with it: 50, 150, 500 µg/kg sc twice daily. A digest of the protocol: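 Male NSG RIP-DTR mice, 8–12 weeks old, made diabetic by diphtheria toxin ablation of mouse beta cells and engrafted with a marginal mass of human islets from a single donor. Randomized into four groups: vehicle or test compound at 50, 150 or 500 µg/kg/injection, given sc twice daily until removal of the graft-bearing kidney at ~4 weeks post-transplant. Body weights followed over the study.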

In assay [5] the test system is human islets engrafted in NSG RIP-DTR mice. Put plainly: Plasma human insulin. The conditions noted are these: 2 weeks post-transplant. It counts as in vivo, mouse.
The subject of another assay is patients with T2D. The note with it: cited from earlier work.
Assay [6] concerns human beta and alpha cells in islet grafts. Put plainly: Total beta- and alpha-cell counts in human islet grafts. It counts as in vivo. The note with it: Donor 5 study. The gist of the method:
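After twice-daily sc dosing, the graft-bearing kidney was removed. For the Donor 5 study, grafts were recovered on day 21. Whole-section images were taken from the outer graft edge with a motorized-stage fluorescence microscope and stitched, and total insulin+ and glucagon+ cells were counted.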

The test system of assay [7] is INS-1 rat pancreatic beta-cell line. The note with it: in vitro; cited from earlier work.
The mark [8] stands for this setting: high dose 500 µg/kg sc twice daily.
The mark [9] stands for this setting: low dose 50 µg/kg sc twice daily, n=3 or 4.
Where [10] appears, read: medium dose 150 µg/kg sc twice daily.

On to lixisenatide, for which the “average percent beta-cell apoptosis at the end of each study” value in assay [1] (TUNEL-positive beta cells, control and lixisenatide groups, Donors 3, 4, 5) is reported as less than 1%. Further, the “beta-cell apoptosis (TUNEL) vs control” value in assay [1] (grafts recovered days 29, 32, 21 (Donors 3, 4, 5), all dose groups) is on record as “no significant differences in beta-cell apoptosis”. The GTT vs controls result in assay [2] (high dose 500 µg/kg (P<0.05)) and in assay [2] (medium dose 150 µg/kg (P<0.01)) was “significant differences from controls” in each case. Also, the “GTT vs control group” value in assay [2] (Donor 4 study, low dose 50 µg/kg (P<0.05)) is “significant differences from the control group”. Besides, in assay [3], the blood glucose is ~ 400 mg/dL. Besides, the “body weight change between transplant and nephrectomy” value was “all mice lost significant weight between the time of transplant and nephrectomy, except the medium-dose group” in assay [4] (Donor 1 study); “no significant change in body weight” in assay [4] (Donor 3 and 4 studies). Also, the “stimulation index (ratio of stimulated to fasting human insulin) vs control” value in assay [5] (high dose 500 µg/kg, Donor 3 and 4 studies) is reported as “significantly increased compared to controls”; in assay [5] (medium dose 150 µg/kg, Donor 1, 3 and 4 studies), “significantly increased compared to controls”. In addition, the “reduction in postprandial plasma glucose vs placebo” value in the assay on patients with T2D (T2D patients insufficiently controlled on metformin) is on record as “significantly greater reduction in postprandial plasma glucose”. Moreover, in the assay on patients with T2D (patients with T2D, once-daily administration), the “glycemic control (postprandial and fasting glucose levels)” value was “improved glycemic control by decreasing both postprandial and fasting glucose levels”. Moreover, the “numbers of alpha cells in islet graft relative to control group” value in assay [6] (setting [8]) and in assay [6] (setting [10]) was “approximately threefold higher” throughout. For the same substance, the “numbers of beta cells in islet graft relative to control group” value in assay [6] (setting [8]) and in assay [6] (setting [10]) was “approximately threefold higher” each time. Moreover, the “alpha-cell counts in islet graft relative to control group” value in assay [6] (setting [9]) is reported as “approximately twofold higher”. In addition, in assay [6] (setting [9]), the “beta-cell counts in islet graft relative to control group” value is “approximately twofold higher”. In assay [7], the “lipid- and cytokine-induced apoptosis” value is “protect against lipid- and cytokine-induced apoptosis”.

(Values after publication PMC4548726 (Diabetes, Metabolic Syndrome and Obesity: Targets and …, 2015).)
